PMI activator – phosphomannose isomerase (human) activation | P34949 | purified human PMI, coupled resazurin fluorescence, 20 min; active compounds read high; 1 = vehicle control, 0 substrate-free wells | activation factor at 20 µM | 190,000 compounds, 0.005% hits | AID 1214;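 active means activation factor of 2 or more at 20 µM, relative to plate controls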
Target sequence (P34949 whole entry, looked up): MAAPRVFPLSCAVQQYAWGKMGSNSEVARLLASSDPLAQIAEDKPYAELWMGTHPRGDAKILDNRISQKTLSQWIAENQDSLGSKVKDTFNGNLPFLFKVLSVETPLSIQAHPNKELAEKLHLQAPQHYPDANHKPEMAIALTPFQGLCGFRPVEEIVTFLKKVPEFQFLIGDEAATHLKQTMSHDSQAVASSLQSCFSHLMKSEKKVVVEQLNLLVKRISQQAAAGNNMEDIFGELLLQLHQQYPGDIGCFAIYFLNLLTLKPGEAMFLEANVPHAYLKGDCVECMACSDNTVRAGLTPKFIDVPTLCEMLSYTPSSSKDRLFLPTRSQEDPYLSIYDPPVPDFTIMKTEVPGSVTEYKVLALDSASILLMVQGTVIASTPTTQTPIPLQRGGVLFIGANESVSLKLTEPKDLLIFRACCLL
Diaph inh CS – counter-screen for diaphorase-based assays: diaphorase inhibitors and chemical oxidizers | diaphorase resazurin-to-resorufin fluorescence, NADH, 16 min; bacterial (C. kluyveri) enzyme, not human | inhibition, % at 20 µM | 190,000 compounds, 0.69% hits | AID 1217;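 active means primary screen inhibition at 20 µM above a set limit, cut at about 50% in these data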
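System: Diaphorase enzyme from Clostridium kluyveri | Amount: Enzyme working solution with 0.14 U/mL diaphorase | Benchmarks: No-NADH positive control and DMSO neutral control | Signal: Fluorescence of resorufin formed from resazurin, Ex 544/Em 590 nm | Schedule: 16-min room-temperature incubation before reading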
Diaphorase act – counter-screen for diaphorase-based assays: diaphorase activators and chemical reducers; Diaphorase/resazurin coupled assay, resorufin fluorescence, 16 min; active compounds read high; 1 = vehicle wells, 0 = NADH-free wells; 190,000 compounds, 0.005% hits; AID 1229; activation factor at 20 µM;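 active means diaphorase activity raised at least twofold by the compound at 20 µM; inactive means activation factor below 2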
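Material: purified diaphorase enzyme from Clostridium kluyveri; Also added: 0.114 mM NADH and 0.1 mM resazurin, final amounts; Doses: single compound dose of 20 µM, 1% DMSO final; Times: 16 min enzyme reaction, ambient temperature; Detection: resorufin fluorescence, excitation 544 nm, emission 590 nm; Measure: increased resorufin signal from activators or reducing compounds.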
PMI act satM6P – increases human PMI activity with near-saturating mannose 6-phosphate; P34949; activation factor at 20 µM; coupled PMI enzyme assay, resazurin fluorescence, 20 min; active compounds read high; 1 = untreated enzyme, 0 = substrate-free blank; 190,000 compounds, 0.34% hits;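 active means activation factor of 2 or more at 20 µM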
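Test system: human phosphomannose isomerase with PGI, G6PDH, diaphorase coupling enzymes / Doses: 20 µM compound, 1% DMSO / Times: enzyme reaction with compound 20 min at room temperature / Measured by: Diaphorase-driven resazurin-to-resorufin fluorescence, excitation 544, emission 590 nm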
G6PDH CS – L. mesenteroides G6PDH inhibition counter-screen; Purified L. mesenteroides G6PDH, diaphorase/resazurin coupled fluorescence, 45 min; inhibition, % at 5 µM; 200,000 compounds, 0.12% hits; AID 1020; in the data active means inhibition above about 50%
Of the large screens only hits and unclear results are named; the others gave an inactive call. A selection: hits, their analogues and other compounds. The true share with any hit is near 1.1%.

O=C(CN1C(=O)NC2(CCSC2)C1=O)N1CCN(c2ccc(F)cc2)CC1 (stereo unspecified)	PMI act satM6P 2.1
Oc1cccc(/C=N/N(Cc2ccccc2)c2ccccc2)c1	none
CN(C)c1ncc(/C=C2/C(=O)NC(=S)N(C3CCCCC3)C2=O)cn1	PMI act satM6P 2
CC1CN(Cc2ccccc2)C(C)CC1O (stereo unspecified)	none
CCn1c(CC(=O)Nc2ccccc2)n[nH]c1=S	none
O=C(CSc1nc(-c2ccc(F)cc2)nc2c1Cc1ccccc1O2)Nc1cccc(C(=O)O)c1	Diaph inh CS 61.3
CC(=O)C1=C(c2ccc(Br)cc2)C(=O)c2ccccc2C1=O	Diaph inh CS 61.9
CCOC(=O)c1cc2c(=O)n3cccc(C)c3nc2n(Cc2ccco2)c1=NC(=O)c1cccnc1	none
CCS(=O)(=O)C1=NN2C(=N)/C(=C\c3ccc(SCc4ccco4)o3)C(=O)N=C2S1	Diaph inh CS 57
COc1ccc(N(CCCN2C(=O)c3cccc4cccc(c34)C2=O)C(=O)c2ccncc2)cc1	none
O=C1c2sc3nc4n(c(=O)c3c2CCC1Br)CCCCC4 (stereo unspecified)	Diaph inh CS 62
COc1ccccc1CCNC(=O)c1cnn2c(C(F)F)cc(C)nc12	none
Cc1cc(C)c(C)c(N=Nc2nc3ccccc3n2C)c1C	none
O=C1C=C(NCc2ccccc2)c2ccccc2C1=O	G6PDH CS 53.2
CC(C)CC(=O)NC(=S)Nc1sc2c(c1C(N)=O)CCC2	none
CS/C(N)=N/N=C/c1ccc([N+](=O)[O-])cc1	PMI act satM6P 2.5
COc1ccc(N/N=C(/C)c2cnnc(-c3ccccc3)n2)cc1	PMI act satM6P 2.4
O=C(O)c1ccccc1NS(=O)(=O)c1ccc(NNC(=S)Nc2ccc(OC(F)F)cc2)c([N+](=O)[O-])c1	Diaph inh CS 67
CCOC(=O)c1c(NC(=O)C2C3CCC(O3)C2C(=O)O)sc2c1CCC(CC)C2 (stereo unspecified)	Diaph inh CS 54.8
Cc1cc(C)c(S(=O)(=O)NCC(CCC(=O)O)C(F)(F)F)c(C)c1 (stereo unspecified)	none
CNC1=C(N(C(C)=O)c2ccc(Br)cc2)C(=O)c2ccccc2C1=O	G6PDH CS 51.8
COc1cc(NC(=S)N2CCC(C(N)=O)CC2)c(OC)cc1Cl	Diaph inh CS 54.8
Cc1ccc(C)c(-n2c3nc(=O)[nH]c(=O)c-3cc3cc([N+](=O)[O-])ccc32)c1	Diaph inh CS 67
CCOC(=O)C(NS(=O)(=O)c1ccccc1)(C(F)(F)F)P(=O)(OCC(C)C)OCC(C)C (stereo unspecified)	PMI act satM6P 2
CC(C)NC(=O)CSc1nc(N)c(NC(=O)c2ccccc2F)c(=O)[nH]1	none
N=c1ncn(Cc2ccccc2)c2nc(SCCOc3ccccc3)[nH]c12	none
COc1ccccc1N/N=C/c1c(CO)cnc(C)c1O	PMI act satM6P 2.1
COc1ccc(N(CCN2C(=O)c3ccccc3C2=O)C(=O)c2cccc([N+](=O)[O-])c2)cc1	none
COCCCC1CCN(Cc2cn[nH]c2-c2cc(OC)c(OC)c(OC)c2)CC1	none
COc1ccccc1CCc1nnc(CCC(=O)NC(C)Cn2nc(C)cc2C)o1 (stereo unspecified)	none (no result: PMI activator, Diaph inh CS, Diaphorase act, PMI act satM6P)
Cc1nc2sc3c(NCc4ccco4)ncnc3c2c2c1COC(C)(C)C2	Diaph inh CS 66.2
O=C1NC2(NN1c1ccccc1)C1CC3CC(C1)CC2C3 (stereo unspecified)	none
Nc1cc(N)c(OCC(F)(F)F)cc1OCC(F)(F)F	Diaph inh CS 50, G6PDH CS 51
O=C1NC2(CCC3(CC2)OCCO3)NN1c1ccccc1	PMI act satM6P 2.3
NNC(=O)c1cc2ccccc2cc1O	none
Cc1cc(C)c(S(=O)(=O)/N=C2/C=C(Sc3ncn[nH]3)C(=O)c3ccccc32)cc1C	G6PDH CS 51.2
CCOc1ccc(CCNC(=O)c2cc3sccc3n2CC)cc1OCC	none
Cc1ccc(C)c(N=Nc2nc3ccccc3n2C)c1	PMI act satM6P 2.2
CCc1ccc(-c2cn3nc(C)c(C)nc3n2)cc1	PMI act satM6P 2.2
O=C(NC1CCSC1=O)C1CCCCC1 (stereo unspecified)	none
CCC(=O)N(CC)C1=C(O)c2ccccc2C(=O)C1=O	G6PDH CS 51.7
